Results on 21 compounds are retold here after ChEMBL document CHEMBL3232870, “Discovery of 3-(4-methanesulfonylphenoxy)-N-[1-(2-methoxy-ethoxymethyl)-1H-pyrazol-3-yl]-5-(3-methylpyridin-2-yl)-benzamide as a novel glucokinase activator (GKA) for the treatment of type 2 diabetes mellitus” (Bioorg Med Chem, 2014).

pEC50: −log10 of the molar value.

In data set [1] the test system is Mus musculus. The data set is described as follows: Antidiabetic activity in glucose-treated C57BL/J6 db/db mouse assessed as reduction of glucose AUC at 50 mg/kg, po preincubated for 30 mins followed by glucose challenge measured after 30 to 180 mins by oral glucose tolerance test relative to control. It counts as functional. The arrangement: scale not given: the % may be the effect or the level left. The note with it: in the assay text read “C57BL/J6 mouse” for “C57BL/J6 db/db mouse”. The method, boiled down:
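Oral glucose tolerance test. Mice: eight-week-old male C57BL/6 or ten-week-old male C57BLKS/J db/db, fasted overnight with water. Compound or 0.5% methylcellulose vehicle given orally, then an oral 2 g/kg glucose challenge 30 min later. Tail-tip blood glucose was read just before and at 30, 60, 90, 120 and 180 min. AUC was calculated from the time–glucose curve; n = 6.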

In a further data set the target is T1, Hexokinase-4 (Homo sapiens, UniProt P35557).
T1 sequence (P35557 whole entry): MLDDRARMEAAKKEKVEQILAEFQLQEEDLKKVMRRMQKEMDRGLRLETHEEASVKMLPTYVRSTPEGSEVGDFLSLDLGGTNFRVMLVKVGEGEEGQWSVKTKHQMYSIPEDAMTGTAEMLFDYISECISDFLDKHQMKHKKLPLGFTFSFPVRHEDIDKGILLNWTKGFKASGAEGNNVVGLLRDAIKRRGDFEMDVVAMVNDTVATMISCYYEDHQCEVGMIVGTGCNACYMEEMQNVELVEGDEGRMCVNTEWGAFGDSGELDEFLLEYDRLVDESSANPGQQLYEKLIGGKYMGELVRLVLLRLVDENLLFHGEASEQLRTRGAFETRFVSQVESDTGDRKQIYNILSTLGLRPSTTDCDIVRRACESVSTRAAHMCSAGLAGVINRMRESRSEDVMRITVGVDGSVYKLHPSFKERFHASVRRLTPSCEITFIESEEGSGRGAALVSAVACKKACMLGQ
The data set is described as follows: Activation of recombinant human pancreatic glucokinase using 10 mM glucose by spectrophotometry. The method, boiled down:
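Purified recombinant human pancreatic glucokinase, compounds in DMSO. Buffer: 25 mM HEPES pH 7.4, 10 mM glucose, 25 mM KCl, 1 mM MgCl2, 1 mM DTT, 1 mM ATP, 1 mM NADP, 2.5 U/mL G6PDH. Activity was expressed against DMSO-only control (100%). EC50 came from 12 concentrations fitted to a variable-slope sigmoidal curve. Values are means of three duplicate runs.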

A further data set relates to Hepatocyte. As to the kind of experiment: Induction of 2-Deoxy-D-[3H]-glucose uptake in rat Hepatocytes using 5.5 mM glucose after 4 hrs by liquid scintillation counting. It counts as functional. Put shortly:
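Rat primary hepatocytes, isolated by collagenase liver perfusion, viability over 85%. Cells attached 36 h on collagen I in MEM with 10% FBS, then serum-starved 12 h. Incubated 4 h in serum-free MEM with 5.5 mM glucose and 2-deoxy-D-[3H]-glucose, with or without compound. Washed in ice-cold PBS, lysed in 0.1 N NaOH, scintillation counted, expressed as % increase over control.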

The subject of data set [2] is Mus musculus. As to the kind of experiment: Antidiabetic activity in glucose-treated C57BL/J6 mouse assessed as reduction of glucose AUC at 300 mg/kg, po preincubated for 30 mins followed by glucose challenge measured after 30 to 180 mins by oral glucose tolerance test relative to control. The arrangement: scale not given: the % may be the effect or the level left.
Data set [3] relates to Mus musculus. The data set is described as follows: Toxicity in fasting C57BL/J6 mouse assessed as glucose lowering effect at 30 mg/kg, po after 30 to 360 mins. It counts as organism-based. More on the design: dose 30 mg/kg, route oral. The note with it: in vivo. Put shortly: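 Eight-week-old male C57BL/6 mice were fasted 6 h with free access to water, then dosed orally with compound or 0.5% methylcellulose vehicle, with no glucose challenge. Blood glucose was followed up to 360 min, n = 6 per group.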

Broadly, the pEC50 is the EC50 on a negative log10 scale, so that one unit is a factor of ten. On to `Cc1cccnc1-c1cc(Oc2ccc(S(C)(=O)=O)cc2)cc(C(=O)Nc2nccs2)c1`, for which the Activity in the data set on Mus musculus [1] stood at 29.8%. At Hexokinase-4, the negative logarithm of the EC50 (pEC50) was 7.02. Moreover, the “fold change (FC)” value in the data set with Hepatocyte was found to be 1.98.
Consider `Cc1cccnc1-c1cc(Oc2ccc(S(C)(=O)=O)cc2)cc(C(=O)Nc2ncc(F)s2)c1`, for which the Activity in the data set with Mus musculus [1] is recorded as 22.6%. Also, the negative-log EC50 (pEC50) on Hexokinase-4 is 6.62. The “fold change (FC)” value with Hepatocyte amounted to 1.75.
For the compound `Cc1cccnc1-c1cc(Oc2ccc(S(C)(=O)=O)cc2)cc(C(=O)Nc2nc(CC(=O)NC3CC3)cs2)c1`, the Activity in the data set on Mus musculus [1] is recorded as -3.1%. Further, the negative logarithm of the EC50 (pEC50) on Hexokinase-4 is 6.99. In the data set with Hepatocyte, the “fold change (FC)” value is reported as 1.8.
Turning to `CCNC(=O)Cc1csc(NC(=O)c2cc(Oc3ccc(S(C)(=O)=O)cc3)cc(-c3ncccc3C)c2)n1`, the Activity in the data set on Mus musculus [1] is -0.3%. For the same compound, on Hexokinase-4, the pEC50 is 8.30. The “fold change (FC)” value in the data set with Hepatocyte worked out at 2.54.
For the compound `CCN(CC)Cc1csc(NC(=O)c2cc(Oc3ccc(S(C)(=O)=O)cc3)cc(-c3ncccc3C)c2)n1`, on Hexokinase-4, the pEC50 was less than 4.30.
As for `Cc1cccnc1-c1cc(Oc2ccc(S(C)(=O)=O)cc2)cc(C(=O)Nc2nc(CN3CCOCC3)cs2)c1`, on Hexokinase-4, the negative logarithm of the EC50 (pEC50) is 6.67. In addition, in the data set with Hepatocyte, the “fold change (FC)” value is 2.1.
Turning to `Cc1cccnc1-c1cc(Oc2ccc(S(C)(=O)=O)cc2)cc(C(=O)Nc2nc(CN3CCN(C)CC3)cs2)c1`, the Activity with Mus musculus [1] amounted to 4.4%. Besides, the pEC50 at Hexokinase-4 was 6.16. Besides, the “fold change (FC)” value in the data set with Hepatocyte is 1.19.
In the same order, the values of `COCCN(CCOC)Cc1csc(NC(=O)c2cc(Oc3ccc(S(C)(=O)=O)cc3)cc(-c3ncccc3C)c2)n1` are 20.2%, 5.61 and 2.02.
For the compound `COCCN(C)Cc1csc(NC(=O)c2cc(Oc3ccc(S(C)(=O)=O)cc3)cc(-c3ncccc3C)c2)n1`, the pEC50 on Hexokinase-4 was 5.13. In addition, in the data set with Hepatocyte, the “fold change (FC)” value was 1.46.
With `Cc1cccnc1-c1cc(Oc2ccc(S(C)(=O)=O)cc2)cc(C(=O)Nc2nc(CN3CCNCC3)cs2)c1`, the pEC50 on Hexokinase-4 was less than 4.30.
Consider `COCC(C)NCc1csc(NC(=O)c2cc(Oc3ccc(S(C)(=O)=O)cc3)cc(-c3ncccc3C)c2)n1` (centres undefined), for which the pEC50 at Hexokinase-4 was 8.10. In the data set on Hepatocyte, the “fold change (FC)” value is on record as 1.72.
In the same order, the values of `COC(CNCc1csc(NC(=O)c2cc(Oc3ccc(S(C)(=O)=O)cc3)cc(-c3ncccc3C)c2)n1)OC` are 7.48 and 1.92.
As to `Cc1cccnc1-c1cc(Oc2ccc(S(C)(=O)=O)cc2)cc(C(=O)Nc2nc(CNC(C)C)cs2)c1`, in the data set with Mus musculus [1], the Activity came out at 2.2%. Besides, the pEC50 at Hexokinase-4 is 6.33. Also, the “fold change (FC)” value in the data set with Hepatocyte was 1.47.
Take `C#CCNCc1csc(NC(=O)c2cc(Oc3ccc(S(C)(=O)=O)cc3)cc(-c3ncccc3C)c2)n1`: the pEC50 on Hexokinase-4 was 6.97. In the data set with Hepatocyte, the “fold change (FC)” value was determined as 2.35.
On to `CCCNCc1csc(NC(=O)c2cc(Oc3ccc(S(C)(=O)=O)cc3)cc(-c3ncccc3C)c2)n1`, for which the pEC50 at Hexokinase-4 is less than 4.30.
For `Cc1cccnc1-c1cc(Oc2ccc(S(C)(=O)=O)cc2)cc(C(=O)Nc2ccn(C)n2)c1`, in the data set on Mus musculus [1], the Activity was determined as 24.1%. Further, the pEC50 on Hexokinase-4 was 6.09. In the data set on Hepatocyte, the “fold change (FC)” value amounted to 1.74.
Take `CCOCn1ccc(NC(=O)c2cc(Oc3ccc(S(C)(=O)=O)cc3)cc(-c3ncccc3C)c2)n1`: the pEC50 at Hexokinase-4 was less than 4.30.
Still for that read-out and setting: the figure for `CCN(CC)CCn1ccc(NC(=O)c2cc(Oc3ccc(S(C)(=O)=O)cc3)cc(-c3ncccc3C)c2)n1` is less than 4.30.
In the case of `Cc1cccnc1-c1cc(Oc2ccc(S(C)(=O)=O)cc2)cc(C(=O)Nc2ccn(CCN3CCOCC3)n2)c1`, the Activity with Mus musculus [1] turned out to be 17.8%. Also, the pEC50 at Hexokinase-4 is 6.36. The “fold change (FC)” value in the data set on Hepatocyte came out at 1.86.
Regarding `CN(C)C(=N)NC(=N)N` [METFORMIN], the Activity with Mus musculus [2] is given as 29.9%.
Regarding `N[C@@H](CC(=O)N1CCn2c(nnc2C(F)(F)F)C1)Cc1cc(F)c(F)cc1F` [SITAGLIPTIN], the Activity entry with Mus musculus [3] was “Non-toxic”.
